In paper PMC4734651 (MedChemComm, 2014):

target: TrkA (Homo sapiens, UniProt P04629); assay: TrkA biochemical screening assay; conditions: 39 compared with 26
In short: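 5FAM-tagged TrkA peptide (1.5 μM final) and ATP (190 μM final) then added. Run to 10–20% conversion in no-inhibitor wells; no-enzyme blanks. Product/substrate peaks separated on chip; percent inhibition calculated.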

Chain of TrkA (P04629 33-796): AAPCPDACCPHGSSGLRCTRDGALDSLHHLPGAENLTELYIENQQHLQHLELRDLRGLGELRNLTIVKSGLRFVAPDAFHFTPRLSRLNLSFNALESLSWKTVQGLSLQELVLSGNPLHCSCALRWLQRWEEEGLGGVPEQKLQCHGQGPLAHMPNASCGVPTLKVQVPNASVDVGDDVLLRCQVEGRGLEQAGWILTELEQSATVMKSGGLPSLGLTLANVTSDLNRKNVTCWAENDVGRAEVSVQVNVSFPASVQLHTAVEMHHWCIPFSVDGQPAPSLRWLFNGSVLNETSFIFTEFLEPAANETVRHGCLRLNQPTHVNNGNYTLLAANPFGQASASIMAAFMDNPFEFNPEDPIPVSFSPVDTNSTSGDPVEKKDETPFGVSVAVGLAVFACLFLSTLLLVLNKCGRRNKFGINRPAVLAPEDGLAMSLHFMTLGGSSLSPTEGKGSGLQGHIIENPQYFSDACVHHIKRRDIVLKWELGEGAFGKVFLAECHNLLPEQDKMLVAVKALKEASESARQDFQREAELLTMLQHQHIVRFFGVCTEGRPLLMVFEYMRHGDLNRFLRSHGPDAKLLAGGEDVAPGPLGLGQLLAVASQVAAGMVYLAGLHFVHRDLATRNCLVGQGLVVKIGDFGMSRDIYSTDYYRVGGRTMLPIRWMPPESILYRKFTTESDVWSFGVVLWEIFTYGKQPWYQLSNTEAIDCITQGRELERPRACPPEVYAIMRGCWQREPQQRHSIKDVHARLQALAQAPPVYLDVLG

| Structure (SMILES) | increase in TrkA inhibition in comparison to 26 |
| --- | --- |
| Cn1cc(-c2cncc(-c3ccc(NC(=O)Nc4cc(C(C)(C)C)on4)cc3)n2)cn1 [Compound 39] | ~ 5 fold |

same assay, conditions: chlorine at A-region derivatized, compared with 1a

| Structure (SMILES) | TrkA affinity increase relative to compound 1a [times] |
| --- | --- |
| COc1ccc(-c2cncc(Oc3cccc(NC(=O)Nc4cc(C(C)(C)C)on4)c3)n2)cc1 [Compound 9] | > 1000 |
| CC(C)(C)c1cc(NC(=O)Nc2cccc(Oc3cncc(-c4ccsc4)n3)c2)no1 [Compound 15] | > 1000 |
| CC(C)(C)c1cc(NC(=O)Nc2cccc(Oc3cncc(-c4ccc(S(C)(=O)=O)cc4)n3)c2)no1 [Compound 20] | > 1000 |
| Cn1cc(-c2cncc(Oc3cccc(NC(=O)Nc4cc(C(C)(C)C)on4)c3)n2)cn1 [Compound 26] | > 1000 |
| CC(C)(C)c1cc(NC(=O)Nc2cccc(Oc3cncc(-c4ccc(F)cc4)n3)c2)no1 [Compound 36] | > 1000 |

same assay, conditions: qualitative statement

| Structure (SMILES) | TrkA activity (in words) |
| --- | --- |
| CC(C)(C)c1cc(NC(=O)Nc2cccc(Oc3cncc(Cl)n3)c2)no1 [Compound 1a] | not strongly active |
| CC(C)(C)c1ccc(NC(=O)Nc2cccc(Oc3cncc(-c4ccsc4)n3)c2)cc1 [Compound 13] | relatively inactive |
| CC(C)(C)c1cc(NC(=O)Nc2cccc(Oc3cncc(-c4ccsc4)n3)c2)on1 [Compound 14] | relatively inactive |
| Cn1nc(C(C)(C)C)cc1NC(=O)Nc1cccc(Oc2cncc(-c3ccsc3)n2)c1 [Compound 16] | relatively inactive |
| Cn1cc(-c2cncc(-c3ccc(NC(=O)Nc4cc(C(C)(C)C)on4)cc3)n2)cn1 [Compound 39] | far more potent than their ether linked counterparts |
| Cn1cc(-c2cncc(-c3ccc(NC(=O)Nc4cc(C(C)(C)C)nn4C)cc3)n2)cn1 [Compound 40] | far more potent than their ether linked counterparts |

same assay, conditions: read-out: %TrkA inhibition, 20 μM

| Structure (SMILES) | inhibition at 20 µM [%] |
| --- | --- |
| CC(C)(C)c1cc(NC(=O)Nc2ccc(-c3cncc(Cl)n3)cc2)no1 [Compound 38] | 41.4 ± 3.3 |
| Cn1cc(-c2cncc(-c3ccc(NC(=O)Nc4cc(C(C)(C)C)on4)cc3)n2)cn1 [Compound 39] | 96.1 ± 2.3 |
